The values that follow come from ChEMBL document CHEMBL2010797, “Exploring aigialomycin d and its analogues as protein kinase inhibitors for cancer targets” (ACS Med Chem Lett, 2011).

Structures are written as SMILES.

Assay [1] addresses Cyclin-dependent kinase 2/cyclin A (Homo sapiens) (UniProt P24941+P20248+P78396). The assay can be described thus: Inhibition of CDK2/cyclin A using 5-FAM-GGGPATPKKAKKL-COOH as substrate at 10 uM after 1 hr by IMAP assay. In kind it is protein-complex assay. The essentials:
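IMAP fluorescence-polarization enzyme assay on CDK2/cyclin A, testing competition at the ATP site. Compounds tested at 10 μM, with purvalanol A at 1 μM as reference. Percent inhibition is the average ± SD of three independent experiments, or the mean of two for some compounds.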

For assay [2], the target named is MAP kinase-interacting serine/threonine-protein kinase 2 (Homo sapiens, UniProt Q9HBH9). As to the kind of experiment: Inhibition of MNK2 using 5-FAM-TATKSGSTTKNRFVV-NH2 as substrate preincubated for 1 hr prior substrate addition measured after 2 hrs by IMAP assay.
A short description of assay [3]: Inhibition of MAP.
A short description of assay [4]: Inhibition of MEK.
Assay [5] has as its target Cyclin-dependent kinase 2/cyclin A (Homo sapiens, UniProt P24941). The assay can be described thus: Inhibition of CDK2/cyclin A using 5-FAM-GGGPATPKKAKKL-COOH as substrate after 1 hr by IMAP assay. The class given is protein-complex assay. The essentials: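 IMAP fluorescence-polarization assay on CDK2/cyclin A. IC50 taken from dose–response curves, given as average ± SD of three independent experiments, or the mean of two for one compound.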

MAP kinase-interacting serine/threonine-protein kinase 2, sequence (Q9HBH9 whole entry): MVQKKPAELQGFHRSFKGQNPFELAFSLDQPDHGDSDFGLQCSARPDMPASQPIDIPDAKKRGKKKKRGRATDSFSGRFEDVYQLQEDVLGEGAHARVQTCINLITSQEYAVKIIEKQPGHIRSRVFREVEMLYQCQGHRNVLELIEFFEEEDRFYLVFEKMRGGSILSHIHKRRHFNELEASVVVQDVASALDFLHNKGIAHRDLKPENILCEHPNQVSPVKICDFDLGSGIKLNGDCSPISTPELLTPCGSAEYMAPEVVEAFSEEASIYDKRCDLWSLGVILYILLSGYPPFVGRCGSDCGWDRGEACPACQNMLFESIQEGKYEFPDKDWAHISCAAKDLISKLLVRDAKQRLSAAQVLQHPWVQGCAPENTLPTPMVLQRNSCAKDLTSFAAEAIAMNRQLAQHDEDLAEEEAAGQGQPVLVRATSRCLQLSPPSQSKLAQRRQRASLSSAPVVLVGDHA

As usually defined, the inhibition is the drop in the measured response relative to a control, in per cent. A word on the IC50: it is the point on the concentration scale where inhibition reaches its midpoint. Low readings indicate inhibition by little substance, high ones a need for much substance. In assay [1], `C[C@H]1C/C=C/[C@@H](O)[C@@H](O)CCC(O)Cc2cc(O)cc(O)c2C(=O)O1` (mixture of isomers) had an inhibition of 8%. Moreover, the IC50 in assay [2] was greater than 10 µM. In assay [1], `O=C1OCC/C=C/[C@@H](O)[C@@H](O)CC/C=C/c2cc(O)cc(O)c21` displayed an inhibition of 38%. The IC50 in assay [2] is greater than 10 µM. `C[C@H]1C/C=C/[C@@H](O)[C@@H](O)CCC(=NO)Cc2cc(O)cc(O)c2C(=O)O1` (mixture of isomers) yielded an inhibition in assay [1] of 19%. Besides, in assay [2], the half-maximal inhibitory concentration (IC50) was greater than 10 µM. The like results for `COc1cc(O)cc2c1C(=O)O[C@@H](C)C/C=C/[C@@H](O)[C@@H](O)CC/C=C/2` were, in that order, 17% and greater than 10 µM. In assay [1], `C[C@H]1C/C=C/CCCC/C=C/c2cc(O)cc(O)c2C(=O)O1` returned an inhibition of 17%. The IC50 in assay [2] stood at 1.61 µM.

`COc1cc(O)c2c(c1)[C@H]1O[C@@H]1C[C@H](O)[C@H](O)C(=O)/C=C\C[C@H](C)OC2=O` registered an INH in assay [3] of 17 nM. For `COc1cc2c(c(OC)c1)C(=O)O[C@@H](C)C/C=C/[C@@H](O)[C@@H](O)CC/C=C/2`, the inhibition in assay [1] was found to be 13%. Also, in assay [2], the half-maximal inhibitory concentration (IC50) is greater than 10 µM. For `C[C@H]1C/C=C/[C@H]2OC(C)(C)O[C@H]2CC/C=C/c2cc(O)cc(O)c2C(=O)O1`, in that order: 19% and 0.58 µM. In the case of `C[C@H]1CCC[C@@H](O)[C@@H](O)CCC(O)Cc2cc(O)cc(O)c2C(=O)O1` (mixture of isomers), the inhibition in assay [1] turned out to be 6%. This compound also returned an IC50 in assay [2] greater than 10 µM. Take `COc1cc(O)c2c(c1)CCC[C@H](O)[C@H](O)C(=O)/C=C\C[C@H](C)OC2=O`: in assay [4], the INH was determined as 4 nM. `COc1cc(O)c2c(c1)/C=C/CC[C@H](O)[C@H](O)/C=C/C[C@H](C)OC2=O` returned an inhibition in assay [1] of 49%. Also, the results for the IC50 in assay [2] and in assay [5] were greater than 10 µM and 19 µM, respectively. For `COc1cc(O)cc2c1C(=O)O[C@@H](C)CCC[C@@H](O)[C@@H](O)CC/C=C/2`, the inhibition in assay [1] came to 10%. The IC50 in assay [2] was greater than 10 µM. As to `C[C@@H]1C/C=C/[C@@H](O)[C@@H](O)CC/C=C/c2cc(O)cc(O)c2C(=O)O1`, in assay [1], the inhibition came out at 64%. In addition, the IC50 in assay [2] was greater than 10 µM; in assay [5] it was 19 µM. On to `C[C@H]1CCC[C@@H](O)[C@@H](O)CC/C=C/c2cc(O)cc(O)c2C(=O)O1`, for which the inhibition in assay [1] was 25%. For the same compound, the IC50 in assay [2] amounted to 1.35 µM. In turn, `C[C@H]1CCC[C@@H](O)[C@@H](O)CCCCc2cc(O)cc(O)c2C(=O)O1` had an inhibition in assay [1] of 16%. In addition, the IC50 in assay [2] is greater than 10 µM. The like results for `C[C@H]1CCC[C@@H](O)[C@@H](O)CCC(=O)Cc2cc(O)cc(O)c2C(=O)O1` were, in that order, 17% and greater than 10 µM. As to `CC(C)[C@H](CO)Nc1nc(Nc2cccc(Cl)c2)c2ncn(C(C)C)c2n1`, in assay [1], the inhibition turned out to be 94%.

With `C[C@H]1C/C=C/[C@@H](O)[C@@H](O)CCC(=O)Cc2cc(O)cc(O)c2C(=O)O1`, the inhibition in assay [1] amounted to 21%. The compound also returned a 50% inhibitory concentration (IC50) in assay [2] greater than 10 µM.
